HSF1 inh: HSF1 inhibitors in luciferase reporter cells, primary screen, cell-based, NIH3T3, luminescence; actives 0.77% (n = 300,000); NIH3T3-HGL HSE-luciferase, MG132-induced, luminescence 8 h; active compounds read low; activity change, negative = inhibition, % at 7.5 µM (by protocol);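 active means more than half of replicate wells show activity change below -50%, luminescence cut by over half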;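 further: luciferase reports HSF-1 transcriptional activity via heat shock element; 0% = median of DMSO wells and -100% = zero luminescence signal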
PERK inh: block of dimerizer-induced PERK translation repression, primary screen, PERK inhibitor project, CHO PERK-DD cells, SEAP luminescence, HTS. CHO PERK-DD fusion, SEAP luminescence translation reporter. Eukaryotic translation initiation factor 2-alpha kinase 3 (Homo sapiens), Q9NZJ5. actives 0.17% (n = 220,000). AID 1416, 2008. inhibition, % at 5.6 µM;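 active means inhibition above the mean inhibition of all tested compounds plus 3 SD, set separately per screening campaign, cut at about 2.9% in these data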;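 further: PERK kinase domain activated by AP20187 dimerizer at 100 nM; 0% = DMSO with dimerizer and 100% = rapamycin at 8.4 µM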
PolyA inh: polyadenylation inhibitors in yeast reporter cells, primary screen, luminescence, S. cerevisiae. S. cerevisiae SKY197-pL101 polyadenylation reporter, beta-gal luminescence; efflux-impaired pdr1/pdr3 knockout yeast; score 100 = 6 SD above DMSO. activity score, % at 12 µM. actives 0.02% (n = 300,000);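 active means lowest replicate activity score at least 50, where 100 means six control SD above control mean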;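 further: yeast exposed to compound for 9 h at 30 °C; higher score means more reporter readthrough which indicates perturbed polyadenylation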
AHR activator: AHR activators, primary screen, cell-based, luminescence, luciferase reporter, human | AID 2796, 2010 | AHR-responsive luciferase reporter cells | actives 2.5% (n = 320,000) | activation, % at 5 µM | Aryl hydrocarbon receptor (Homo sapiens), P35869; in the data active means activation above about 47%;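 further: 0% = vehicle wells and 100% = reference agonist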
Target sequence (P35869 whole entry, looked up): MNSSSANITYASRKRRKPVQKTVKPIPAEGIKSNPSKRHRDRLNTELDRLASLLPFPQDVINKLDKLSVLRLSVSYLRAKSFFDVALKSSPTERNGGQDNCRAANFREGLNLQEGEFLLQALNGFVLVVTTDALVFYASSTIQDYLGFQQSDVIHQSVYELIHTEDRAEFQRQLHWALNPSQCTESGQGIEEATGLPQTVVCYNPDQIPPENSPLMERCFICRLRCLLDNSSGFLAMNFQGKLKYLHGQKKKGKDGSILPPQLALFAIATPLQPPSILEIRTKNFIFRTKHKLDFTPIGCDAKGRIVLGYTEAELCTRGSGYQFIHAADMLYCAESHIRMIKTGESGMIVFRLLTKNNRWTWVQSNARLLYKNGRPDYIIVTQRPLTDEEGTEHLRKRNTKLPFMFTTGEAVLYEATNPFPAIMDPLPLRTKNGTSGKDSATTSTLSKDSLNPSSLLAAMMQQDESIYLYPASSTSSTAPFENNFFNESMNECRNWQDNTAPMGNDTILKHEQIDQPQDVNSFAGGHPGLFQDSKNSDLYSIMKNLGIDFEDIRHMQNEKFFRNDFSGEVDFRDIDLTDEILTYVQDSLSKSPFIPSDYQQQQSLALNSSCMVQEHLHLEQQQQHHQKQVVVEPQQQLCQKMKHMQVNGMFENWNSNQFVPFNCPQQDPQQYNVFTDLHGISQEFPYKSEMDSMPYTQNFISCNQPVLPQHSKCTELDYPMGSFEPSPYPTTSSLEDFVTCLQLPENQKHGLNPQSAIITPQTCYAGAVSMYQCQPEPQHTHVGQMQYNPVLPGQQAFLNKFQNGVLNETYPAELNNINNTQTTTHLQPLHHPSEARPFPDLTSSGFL
STAT3 act-1: IL-6 driven STAT3 reporter potentiators, primary screen, U3A cells, luciferase, luminescence, MLSCN library; IL-6 STAT3-luciferase reporter; 100% = signal with IL-6 EC80 alone; activation (% of control), % at 5.6 µM; actives 0.91% (n = 190,000); AID 871, 2007;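 active means activation above the screen-wide mean of compound activation plus 3 SD, cut at about 130% in these data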;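 further: 0% = background luminescence of wells with medium and substrate only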
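Material: STAT1-lacking human U3A cells, STAT3 luciferase reporter | Benchmarks: IL-6-only wells as 100% reference | Probe or stimulus: IL-6 (33 ng/mL) | Timing: Compound 1 h, then IL-6 6 h at 37 °C | Detection: Luminescence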
Hsp70 activator: Hsp70 transcriptional activators, primary screen, cell-based, HeLa, Hsp70 promoter luciferase, luminescence, 10 µM. AID 1203, 2008. actives 0.04% (n = 200,000). activation, % at 10 µM. HeLa Hsp70 promoter luciferase reporter; scaled: vehicle 0, proteasome-inhibitor control 100%;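 active means activation above the mean across all tested compounds plus 3 SD, cutoff set per campaign, cut at about 5.5% in these data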;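 further: 100% = MG132 at 30 µM as the positive control and 0% = DMSO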
STAT3 act-2: STAT3 reporter potentiators, retest of hits, confirmation, U3A cells, luciferase, luminescence; IL-6 potentiation; U3A cells lack STAT1; 100 means same as IL-6 alone; potentiation (% of control), % at 5.7 µM; shares compounds with STAT3 act-1; AID 1267, 2008; actives 64% (n = 1,200);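 active means percent activation of the STAT3 luciferase reporter above a set limit taken from the earlier primary screen, cut at about 130% in these data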;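 further: 0% = background signal of medium plus substrate and 100% = median of IL-6 with DMSO wells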
NFkB act STAT3ct: NF-kB reporter activators in human cells, counter-screen for STAT3 activator project; actives 11% (n = 1,200); NF-kappaB reporter activation; shares compounds with STAT3 act-1; activation (% of control), % at 5.7 µM; in the data active means activation above about 120%;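 further: reporter induced by TNF-alpha stimulation; 100% = median of stimulated DMSO wells and 0% = no signal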
STAT1 act STAT3c: STAT1 reporter activators, IFN-gamma induced, counter-screen for STAT3 activator project, cell-based, NIH 3T3, luciferase luminescence | shares compounds with STAT3 act-1 | NIH 3T3 STAT1-luciferase reporter | activation (% of control), % at 5.7 µM | actives 13% (n = 1,200);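 active means activation above the solvent-only control well mean plus 3 SD, set per screening run, cut at about 120% in these data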;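 further: 100% = IFN-gamma with DMSO median signal so 100% means no change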
* marks the source's active call; other numbers are inactive results; x = no result given. Hits are enriched below; roughly 3.6% of the tested compounds scored in any of these assays.

SMILES	HSF1 inh	PERK inh	PolyA inh	AHR activator	STAT3 act-1	Hsp70 activator	STAT3 act-2	NFkB act STAT3ct	STAT1 act STAT3c
Cc1cccn2c(=O)c(C=O)c(N3CCN(C)CC3)nc12	-3.3	x	13.2	3.3	x	x	x	x	x
CCC(CC)NC(=O)Cc1ccccc1[N+](=O)[O-]	-0.7	-0.6	0.4	25.8	137.9*	-0.2	140.2*	108.0	96.8
O=C(O)CCCCCN1C(=O)C(O)=C(C(=O)/C=C/c2ccccc2)C1c1ccccc1[N+](=O)[O-] (stereo unspecified)	11.5	-1.0	-9.9	14.7	140.1*	-0.1	145.1*	107.0	94.0
CCCOc1ccc(C(=O)NC(=S)Nc2nc3ccc(C)cc3s2)cc1	x	1.0	x	x	101.7	0.1	x	x	x
COc1ccc(C2c3[nH]c4ccccc4c3CCN2Cc2cccn2-c2ncccn2)cc1C (stereo unspecified)	-11.1	-0.9	-2.5	36.7	136.5*	-0.3	136.4*	103.8	94.1
COc1ccc(-n2c(SCC(=O)NCc3ccco3)nc3c([nH]c4ccccc43)c2=O)cc1	0.2	-0.6	0.6	28.7	153.8*	-0.2	136.6*	103.6	106.1
COc1cccc(O)c1CN1CCC(C(=O)Nc2ccc(Oc3cccnc3)cc2)CC1	-6.4	x	-11.9	11.1	x	x	x	x	x
CCCCOP(=O)(OCCCC)C1(NS(=O)(=O)c2ccccc2)C=CC(=O)c2ccccc21 (stereo unspecified)	17.5	-0.2	-2.8	10.8	144.5*	-0.1	114.3	101.6	99.5
COc1ccc(-n2nnnc2SCc2nc3ccccc3s2)cc1	47.4	-0.5	-12.6	15.4	146.3*	0.2	137.9*	124.7*	141.7*
O=C(Nc1ccccn1)c1c(O)c2cccc3c2n(c1=O)CCC3	15.7	-0.3	1.5	27.1	157.2*	0.5	146.1*	104.3	99.1
COC(=O)c1cc(-c2cccs2)[nH]n1	10.2	1.4	-26.2	0.6	89.8	-0.2	x	x	x
Cc1cccc(C(=O)OCC(=O)c2ccc3c(c2)OCO3)c1O	45.1	x	-8.2	2.5	x	x	x	x	x
COc1cccc(-c2nnc3n2N=C(C(C)(C)C)CS3)c1	-63.0*	-1.3	-5.6	4.1	204.4*	0.0	184.3*	34.1	111.1
O=C(N/N=C/c1ccc(F)cc1)c1cc(-c2ccc3c(c2)OCO3)n[nH]1	7.5	-0.4	-8.0	39.1	x	x	x	x	x
COc1ccc(Br)cc1C(=O)Nc1cccc(C)c1	3.0	-0.1	-13.6	50.0*	157.0*	-0.1	139.0*	106.9	95.2
CN(c1ccc(C(=O)N2CCN(Cc3ccccc3)CC2)cc1)S(=O)(=O)c1ccc(Cl)cc1	11.0	x	-6.6	10.2	x	x	x	x	x
COc1ccccc1NC(=O)C(=O)N/N=C(\C)CC(=O)Nc1ccccn1	1.6	0.3	13.6	-1.3	95.8	0.5	x	x	x
Cc1ccc(S(=O)(=O)N2CCN(C(=O)C(Cc3ccccc3)NC(=O)c3ccccc3)CC2)cc1 (stereo unspecified)	x	x	x	1.2	x	x	x	x	x
Cc1c(C(=O)NCc2cccnc2)oc2ccc(S(=O)(=O)N3CC(C)CC(C)C3)cc12 (stereo unspecified)	1.2	-1.4	-4.9	20.0	136.4*	-0.1	159.8*	101.9	101.5
COc1ccccc1C(=O)Nc1cc2ccccc2oc1=O	22.0	-0.2	15.6	34.7	184.2*	-0.2	191.8*	135.3*	165.7*
CN(C)S(=O)(=O)c1cccc(C(=O)NCC(C)(C)CNC(=O)c2cccc(S(=O)(=O)N(C)C)c2)c1	3.1	x	18.8	0.2	x	x	x	x	x
O=C(N/N=C/c1ccc(-c2cccc([N+](=O)[O-])c2)o1)c1cccs1	13.3	0.4	-8.2	27.0	137.3*	0.2	125.1	113.0	106.9
COc1ccc2c(c1)c1nnc(SC)nc1n2C	-2.3	0.8	96.1*	44.4	159.9*	0.0	171.0*	113.1	127.9*
Cc1cc(C(F)(F)F)nc(-n2cc(-c3cccc(N)c3)nn2)n1	-2.6	0.1	-5.8	8.0	87.0	-0.1	x	x	x
CC(C)(C)OC(=O)NN=C(c1ccc(O)cc1)c1ccc(O)cc1	-0.7	x	10.6	31.8	x	x	x	x	x
SMILES	HSF1 inh	PERK inh	PolyA inh	AHR activator	STAT3 act-1	Hsp70 activator	STAT3 act-2	NFkB act STAT3ct	STAT1 act STAT3c
CN1c2ccsc2C(O)=C(C(=S)Nc2ccc(F)c(Cl)c2)S1(=O)=O	2.1	-1.4	1.4	14.5	141.9*	-0.7	101.5	105.4	97.2
Cc1ccc(NC(=O)c2ccc(Cl)c(S(=O)(=O)N3CCCCCC3)c2)nc1	2.0	x	11.0	9.4	x	x	x	x	x
CC1COc2ccccc2N1C(=O)c1ccc(Cl)cc1 (stereo unspecified)	-4.6	x	-3.1	11.9	x	x	x	x	x
COc1cc(-c2nnc(CSc3nc4ccccc4s3)o2)cc(OC)c1OC	x	-0.6	x	x	136.7*	-0.3	128.6	104.7	110.2
O=c1cc(NCc2ccccc2)[nH]c(=O)[nH]1	-2.3	x	-1.7	0.6	x	x	x	x	x
Cc1nc2nc(-c3ccccc3)nn2c(C)c1Cl	0.7	1.6	3.8	55.4*	178.7*	-0.1	168.9*	125.9*	137.7*
CCc1cc2c(NCCC(=O)O)nc(C)nc2s1	-59.9*	-0.4	26.0	32.7	157.9*	0.7	140.0*	109.2	100.1
Cc1cc(C)c2oc(-c3ccc(C)c(NC(=S)NC(=O)/C=C/c4ccco4)c3)nc2c1	30.1	0.5	8.3	18.2	151.2*	-0.1	146.4*	108.5	103.3
Nn1cnnc1SCC(=O)Nc1ccc(C2CCCCC2)cc1	-3.4	0.9	-1.6	1.8	106.7	-0.1	x	x	x
Cc1ccc(C2=Nc3ccccc3NC(C)(c3ccc(C)o3)C2)o1 (stereo unspecified)	40.3	-0.3	-4.0	41.1	138.0*	0.6	126.1	110.3	106.7

Screening results from PubChem BioAssay.
